Measured values reported in ChEMBL document CHEMBL3102808, “Synthesis, in vitro antimalarial activity and cytotoxicity of novel 4-aminoquinolinyl-chalcone amides” (Bioorg Med Chem, 2014).

What was measured:
[1] = Cytotoxicity against human WI38 cells after 48 hrs by SRB assay; type: cell-based; conditions: WI-38, 48 h
Summary of the method: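 WI-38 normal human fetal lung fibroblasts, passages 21–50, seeded at 10 000 cells/well and incubated 24 h. Compounds dissolved in DMSO, diluted in medium to five concentrations, then exposed 48 h. Untreated cells as control, medium-only blank, parthenolide as standard. Cells TCA-fixed and stained with sulforhodamine B (NCI protocol). IC50 by non-linear regression.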

[2] = Selectivity index, ratio of IC50 for human WI38 cells to IC50 for Plasmodium falciparum 3D7; type: toxicity, cell-based, WI-38; conditions: read-out: Ratio IC50
Summary of the method: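 Selectivity index calculated as IC50 on WI-38 fibroblasts (48 h SRB) divided by IC50 on P. falciparum 3D7 (pLDH assay).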

Plasmodium falciparum [3] = assay: Antimalarial activity against Plasmodium falciparum W2 after 48 hrs by LDH colorimetric assay; type: functional, organism-based; conditions: W2, 48 h
Summary of the method: (§1)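 Parasite survival after drug exposure read by pLDH colorimetric enzyme assay; APAD co-factor, formazan absorbance at 620 nm. Samples prepared in parasite culture medium in 96-well plates. Survival per well relative to drug-free control wells. IC50 from fitted sigmoidal dose-response curves.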

Plasmodium falciparum [4] = assay: Resistance index, ratio of IC50 for Plasmodium falciparum W2 to IC50 for Plasmodium falciparum 3D7; type: functional
Summary of the method: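 P. falciparum 3D7 and W2 cultures were exposed to test samples prepared in parasite culture medium. Survival was read by a pLDH colorimetric assay using APAD as cofactor, with formazan absorbance at 620 nm and percentage survival set against drug-free wells. IC50 for each strain came from fitted sigmoidal dose-response curves, and the ratio is IC50 W2 / IC50 3D7.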

Plasmodium falciparum [5] = assay: Antimalarial activity against Plasmodium falciparum 3D7 after 48 hrs by LDH colorimetric assay; type: functional, organism-based; conditions: 3D7, 48 h; summary of the method: as §1
Plasmodium falciparum [6] = assay: Ratio of chloroquine IC50 to compound IC50 for Plasmodium falciparum W2 after 48 hrs by LDH colorimetric assay; type: functional

Compound	IC50 [1]	selectivity ratio [2]	IC50 (Plasmodium falciparum [3])	Ratio IC50 (Plasmodium falciparum [4])	IC50 (Plasmodium falciparum [5])	Ratio IC50 (Plasmodium falciparum [6])
Cc1ccc(C(=O)/C=C/c2ccc(C(=O)NCCOCCOCCNc3ccnc4cc(Cl)ccc34)cc2)o1	10200 nM	40	270 nM	1.1	260 nM	–
Cc1ccc(C(=O)/C=C/c2ccc(C(=O)NCCCCCCNc3ccnc4cc(Cl)ccc34)cc2)o1	19500 nM	435	70 nM	1.5	50 nM	2
Cc1ccc(C(=O)/C=C/c2ccc(C(=O)N(C)CCCNc3ccnc4cc(Cl)ccc34)cc2)o1	18600 nM	50	460 nM	1.2	370 nM	–
Cc1ccc(C(=O)/C=C/c2ccc(C(=O)NCCCN(C)CCCNc3ccnc4cc(Cl)ccc34)cc2)o1	5300 nM	58	220 nM	2.4	90 nM	–
Cc1ccc(C(=O)/C=C/c2ccc(C(=O)N3CCN(c4ccnc5cc(Cl)ccc45)CC3)cc2)o1	17300 nM	32	1260 nM	2.3	540 nM	–
Cc1ccc(C(=O)/C=C/c2ccc(C(N)=O)cc2)o1	–	–	–	–	10000 nM	–
CCCCNC(=O)c1ccc(/C=C/C(=O)c2ccc(C)o2)cc1	–	–	–	–	10000 nM	–
Cc1ccc(C(=O)/C=C/c2ccc(C(=O)N3CCOCC3)cc2)o1	–	–	–	–	> 30000 nM	–
Cc1ccc(C(=O)/C=C/c2ccc(C(=O)O)cc2)o1	> 100000 nM	–	14200 nM	0.8	18400 nM	–
Cc1ccc(C(=O)/C=C/c2ccc(C(=O)NCCNc3ccnc4cc(Cl)ccc34)cc2)o1	47300 nM	446	1780 nM	16.7	110 nM	–
Cc1ccc(C(=O)/C=C/c2ccc(C(=O)NCCCNc3ccnc4cc(Cl)ccc34)cc2)o1	74500 nM	1120	230 nM	3.4	70 nM	–
Cc1ccc(C(=O)/C=C/c2ccc(C(=O)NCCCCNc3ccnc4cc(Cl)ccc34)cc2)o1	39000 nM	819	100 nM	2.1	50 nM	–
Cc1ccc(C(=O)/C=C/c2ccc(C(=O)NC(C)CNc3ccnc4cc(Cl)ccc34)cc2)o1 (centres undefined)	10000 nM	126	110 nM	1.4	80 nM	–
C=C1C(=O)O[C@@H]2C3O[C@]3(C)CC/C=C(\C)CC[C@@H]12 (some centres undefined)	16400 nM	–	–	–	–	–
